The source of these data is PubChem BioAssay.

Molecules are shown by their SMILES. Calls of active or inactive are those of the source.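 Rule for the calls, unless noted: active = GFP response above 150% of the DMSO level; inconclusive = fewer than 70 events counted for a yeast strain; inactive = the rest.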

The nature of test [1]: hit retest on RPL19A-GFP reporter strain – cell-based, S. cerevisiae, flow cytometry, cherry picks, mother/daughter gates, confirmation (AID 2270;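 active = GFP response below 50% of the DMSO control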). The conditions noted are these: 3 h, at 10 µM, stronger effect = lower value, 100 = same GFP as DMSO wells. On the technique in general: A flow cytometer gives signals particle by particle.
Test [2] can be described thus: yeast TOR pathway reporter LAP4-GFP change – cell-based, cherry picks, flow cytometry, mother/daughter gates, confirmation (AID 2271;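 active = GFP response above 150% of the DMSO control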;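 note: ratio of sample to DMSO plate mean so 100% equals DMSO level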). The note with it: S. cerevisiae LAP4-GFP strain, 3 h, at 10 µM, stronger effect = higher value, 100 means same as DMSO control. Put shortly:
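Material: Alexa Fluor 633-labelled Saccharomyces cerevisiae GFP-fusion strain, single-plex | Amount: Yeast cells seeded at OD600 of 0.2 | Buffer or medium: SC growth medium | Schedule: 3 h exposure, 30 °C | Measured by: HT flow cytometry, GFP fluorescence channel | Evaluation: % GFP response vs DMSO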

Test [3] can be described thus: TOR pathway reporter MEP2-GFP, retest of hits – S. cerevisiae, flow cytometry GFP, cherry picks, confirmation (AID 2272;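 active = GFP response above 150% of the DMSO control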;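 note: ratio of well signal to plate DMSO mean so 100% equals DMSO level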). The note with it: S. cerevisiae MEP2-GFP strain, 3 h, at 10 µM, stronger effect = higher value.
Test [4] can be described thus: yeast AGP1-GFP fluorescence change, single-dose – cell-based, flow cytometry, S. cerevisiae, cherry picks, confirmation (AID 2273).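 Note: median GFP channel fluorescence over the whole cell population gate.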 The conditions noted are these: S. cerevisiae AGP1-GFP strain, 3 h, at 10 µM.
A short description of test [5]: TOR pathway CIT2 reporter hit retest – S. cerevisiae, GFP fusion, cherry picks, mother/daughter gates, confirmation (AID 2274). The conditions noted are these: S. cerevisiae CIT2-GFP strain, flow cytometry, 3 h, at 10 µM, stronger effect = higher value.
[6] abbreviates: measured here: daughter cell gate.
[7] abbreviates: measured here: mother cell gate.
[8] abbreviates: measured here: daughter cell gate response.
Where [9] appears, read: measured here: mother cell gate response.

`COc1cccc2cc(C(=O)N3CCN(C/C=C/c4ccccc4)CC3)c(=O)oc12`: the GFP response vs DMSO in test [1] is 98.6% (inactive); in test [1] (setting [6]), 99.6%; in test [1] (setting [7]), 98%; in test [3] it was 103% (inactive). The GFP response relative to DMSO in test [2] is 97% (inactive); in test [2] (setting [8]), 95.9%; in test [2] (setting [9]) it was 98.4%. For the same compound, the GFP response, % of DMSO in test [4] is 96.7% (inactive); in test [5], 95.9% (inactive); in test [5] (setting [6]) it was 93.8%; in test [5] (setting [7]), 96.8%.
With `CC(=O)Nc1ccc(Nc2cc(C)nc3c(-c4ccc(Cl)cc4)c(C)nn23)cc1`, the GFP response vs DMSO in test [1] is 94.6% (inactive); in test [1] (setting [6]) it was 94.4%; in test [1] (setting [7]) it was 95.8%; in test [3], 100% (inactive). Further, the results for the GFP response relative to DMSO in test [2], in test [2] (setting [8]) and in test [2] (setting [9]) were 94.1% (inactive), 92.8% and 95.1%, respectively. In addition, the GFP response, % of DMSO in test [4] is 95% (inactive); in test [5], 105% (inactive); in test [5] (setting [6]), 105%; in test [5] (setting [7]) it was 104%.
For the compound `Cc1ccc(N2C(=O)C(Cl)=C(Nc3c(C)n(C)n(-c4ccccc4)c3=O)C2=O)cc1`, the GFP response vs DMSO was 96.9% (inactive) in test [1], 93.9% in test [1] (setting [6]), 96.1% in test [1] (setting [7]) and 101% (inactive) in test [3]. Further, the GFP response relative to DMSO in test [2] was 101% (inactive); in test [2] (setting [8]), 101%; in test [2] (setting [9]), 101%. For the same compound, the GFP response, % of DMSO in test [4] is 105% (inactive); in test [5], 100% (inactive); in test [5] (setting [6]), 103%; in test [5] (setting [7]) it was 100%.
Turning to `COc1ccccc1CNC(=O)CS(=O)Cc1nc(-c2ccc(OC)c(OC)c2)oc1C` (centres undefined), the GFP response vs DMSO in test [1] is 97.2% (inactive); in test [1] (setting [6]), 97.4%; in test [1] (setting [7]), 98%; in test [3] it was 105% (inactive). In addition, the GFP response relative to DMSO in test [2] was 96.7% (inactive); in test [2] (setting [8]), 97.6%; in test [2] (setting [9]), 96.1%. Further, the GFP response, % of DMSO is 97.6% (inactive) in test [4], 104% (inactive) in test [5], 108% in test [5] (setting [6]) and 103% in test [5] (setting [7]).
Turning to `O=C(Nc1cccc(O)c1)c1ccc(Br)cc1`, the GFP response vs DMSO is 96% (inactive) in test [1], 97% in test [1] (setting [6]), 97.2% in test [1] (setting [7]) and 102% (inactive) in test [3]. In addition, the GFP response relative to DMSO in test [2] is 98.8% (inactive); in test [2] (setting [8]) it was 96.5%; in test [2] (setting [9]) it was 100%. The GFP response, % of DMSO in test [4] was 103% (inactive); in test [5], 102% (inactive); in test [5] (setting [6]), 102%; in test [5] (setting [7]) it was 100%.
Consider `CCN(CC)C(=O)c1ccc2c3c(cccc13)C(=O)N(CCc1ccc(OC)c(OC)c1)C2=O`, for which the GFP response vs DMSO in test [1] was 98.8% (inactive); in test [1] (setting [6]), 99.3%; in test [1] (setting [7]) it was 98.8%; in test [3] it was 99.5% (inactive). The GFP response relative to DMSO in test [2] is 108% (inactive); in test [2] (setting [8]), 97.9%; in test [2] (setting [9]) it was 109%. For the same compound, the GFP response, % of DMSO in test [4] was 95.2% (inactive); in test [5] it was 96.4% (inactive); in test [5] (setting [6]) it was 98.3%; in test [5] (setting [7]), 94.5%.
With `CCCCC1OC23CCCCC2C(C#N)(C(=N)O3)C1(C#N)C#N` (centres undefined), the GFP response vs DMSO in test [1] was 101% (inactive); in test [1] (setting [6]), 100%; in test [1] (setting [7]) it was 96.8%; in test [3] it was 176% (active). The figures for the GFP response relative to DMSO in test [2], in test [2] (setting [8]) and in test [2] (setting [9]) were 118% (inactive), 117% and 111%, respectively. Further, the GFP response, % of DMSO in test [4] is 103% (inactive); in test [5], 119% (inactive); in test [5] (setting [6]) it was 103%; in test [5] (setting [7]) it was 98.7%.
`O=C(O)Cc1ccc2ccc3ccccc3c2c1`: the GFP response vs DMSO is 96.8% (inactive) in test [1], 92.8% in test [1] (setting [6]), 97.8% in test [1] (setting [7]) and 102% (inactive) in test [3]. For the same compound, the GFP response relative to DMSO is 106% (inactive) in test [2], 105% in test [2] (setting [8]) and 105% in test [2] (setting [9]). For the same compound, the GFP response, % of DMSO in test [4] was 96.1% (inactive); in test [5], 104% (inactive); in test [5] (setting [6]), 99.7%; in test [5] (setting [7]), 104%.
As to `COc1ccc(OC)c(C(=O)/C=C/c2ccccc2C(F)(F)F)c1`, the GFP response vs DMSO in test [1] was 97.6% (inactive); in test [1] (setting [6]), 95.8%; in test [1] (setting [7]) it was 98.7%; in test [3], 105% (inactive). Besides, the GFP response relative to DMSO in test [2] is 102% (inactive); in test [2] (setting [8]), 103%; in test [2] (setting [9]), 103%. In addition, the GFP response, % of DMSO in test [4] is 98.9% (inactive); in test [5], 94.7% (inactive); in test [5] (setting [6]), 96.8%; in test [5] (setting [7]) it was 94.7%.
Turning to `COc1ccc(/C=N/Nc2nnc(C)n2N)cc1OC(C)=O`, the GFP response vs DMSO in test [1] is 99.5% (inactive); in test [1] (setting [6]) it was 100%; in test [1] (setting [7]), 99%; in test [3] it was 104% (inactive). Moreover, the GFP response relative to DMSO in test [2] is 94.2% (inactive); in test [2] (setting [8]), 96.5%; in test [2] (setting [9]) it was 92.6%. Further, the GFP response, % of DMSO in test [4] is 102% (inactive); in test [5] it was 104% (inactive); in test [5] (setting [6]) it was 104%; in test [5] (setting [7]), 103%.
For `COc1cc(NC(=O)c2ccccc2[N+](=O)[O-])ccc1NC(=O)c1cc2ccccc2o1`, the GFP response vs DMSO in test [1] was 101% (inactive); in test [1] (setting [6]), 99.1%; in test [1] (setting [7]), 101%; in test [3], 103% (inactive). Moreover, the GFP response relative to DMSO in test [2] is 97% (inactive); in test [2] (setting [8]) it was 97.5%; in test [2] (setting [9]), 97.3%. The GFP response, % of DMSO in test [4] was 101% (inactive); in test [5] it was 97.3% (inactive); in test [5] (setting [6]), 97.4%; in test [5] (setting [7]), 95.6%.
With `O=[N+]([O-])c1ccc(Sc2ccccc2Cl)nc1`, the GFP response vs DMSO in test [1] is 103% (inactive); in test [1] (setting [6]), 104%; in test [1] (setting [7]), 103%; in test [3], 112% (inactive). In addition, the GFP response relative to DMSO in test [2] was 91.9% (inactive); in test [2] (setting [8]) it was 93.6%; in test [2] (setting [9]), 89.7%. In addition, the GFP response, % of DMSO was 106% (inactive) in test [4], 105% (inactive) in test [5], 106% in test [5] (setting [6]) and 103% in test [5] (setting [7]).
For the compound `COc1ccc(CCNC2=C(Cl)C(=O)N(CCc3ccccc3)C2=O)cc1OC`, the GFP response vs DMSO in test [1] is 101% (inactive); in test [1] (setting [6]) it was 102%; in test [1] (setting [7]) it was 102%; in test [3], 102% (inactive). Also, the values for the GFP response relative to DMSO in test [2], in test [2] (setting [8]) and in test [2] (setting [9]) were 103% (inactive), 105% and 103%, respectively. The GFP response, % of DMSO in test [4] was 97.4% (inactive); in test [5], 107% (inactive); in test [5] (setting [6]), 99.7%; in test [5] (setting [7]), 103%.
On to `O=c1cc(-c2c(F)c(F)c(F)c(F)c2F)oc2c(F)c(F)c(F)c(F)c12`, for which the GFP response vs DMSO in test [1] was 105% (inactive); in test [1] (setting [6]), 101%; in test [1] (setting [7]) it was 101%; in test [3], 131% (inactive). Besides, the GFP response relative to DMSO in test [2] is 145% (inactive); in test [2] (setting [8]) it was 120%; in test [2] (setting [9]), 145%. The GFP response, % of DMSO in test [4] is 113% (inactive); in test [5], 132% (inactive); in test [5] (setting [6]), 119%; in test [5] (setting [7]), 118%.
